{"source": "paper PMC2099187", "about": "(The Journal of Cell Biology, 2007)", "key": {"HEK-AT1AR cells": {"tested_on": "HEK-AT1AR cells", "experiment": "Resensitization of ATII-induced Ca2+ signaling", "assay_type": "cell-based, human", "details": "SM-19712 10 μM, 20 min and 2 h recovery", "summary_of_the_method": "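HEK-AT1AR cells were exposed to ATII (100 nM) or vehicle for 1 h at 37°C, washed, and allowed to recover in agonist-free medium at 37°C. They were then rechallenged with ATII (100 nM) while [Ca2+]i was measured. The [Ca2+]i change is expressed as % of the vehicle-pretreated response. Inhibitor (10 μM) or DMSO was preincubated 20–60 min and kept in buffers throughout. Mean ± SE, n ≥ 3.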"}, "HEK cells": {"tested_on": "HEK cells", "experiment": "BK-induced Ca2+ signaling, desensitization and resensitization", "assay_type": "cell-based, human", "details": "SM-19712 10 μM", "summary_of_the_method": "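HEK cells with native B2R were loaded with Fura-2AM and [Ca2+]i read at 37°C, on coverslips or in suspension. Cells were preincubated with BK 100 nM or vehicle (10 min, 37°C), washed, recovered 0–120 min, then rechallenged with BK 100 nM. SM-19712 10 μM, bafilomycin A1 0.15 or 1 μM, or DMSO was preincubated 20–60 min and kept in buffers throughout.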"}}}
{"smiles": "Cc1nn(-c2ccccc2)c(NC(=O)NS(=O)(=O)c2ccc(Cl)cc2)c1C#N.[Na]", "note": "[SM-19712]", "values": [{"measurement": "Effect on resensitization of ATII-induced Ca2+ signaling", "setting": "HEK-AT1AR cells", "result": "did not affect resensitization at either time"}, {"measurement": "Effect on response to a single BK challenge ([Ca2+]i)", "setting": "HEK cells; BK 100 nM, thiorphan 1 μM, phosphoramidon 1 μM", "result": "did not affect responses to a single BK challenge"}, {"measurement": "Effect on desensitization of BK-induced Ca2+ signaling", "setting": "HEK cells; bafilomycin A1 0.15 or 1 μM", "result": "had no effect"}, {"measurement": "Effect on resensitization of BK-induced Ca2+ signaling", "setting": "HEK cells; bafilomycin A1 0.15 or 1 μM, 0–120 min recovery", "result": "had no effect"}]}
